Measured values published in article PMC11245987 (Computational and Structural Biotechnology Journal, 2024).

Tests used:
CTSL [1] = target: T1, CTSL (Homo sapiens, UniProt P07711); experiment: CTSL activity test, cell-free system; type: biochemical; settings: for inhibition at 100 µM: read-out: inhibition of CTSL
CTSL [2] = target: T1, CTSL; experiment: Enzyme kinetics of CTSL; type: biochemical; settings: for inhibition mechanism: 6.25 µM to 100 µM, both Km and Vmax decreased
Procedure, shortened: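 A standard-curve conversion factor turned signal into velocity. Values were corrected by subtracting the […] and fitted to Michaelis-Menten. Lineweaver–Burk plots gave the inhibition mechanism. Mean ± SEM.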

T1 sequence (P07711 114-288 limits assumed): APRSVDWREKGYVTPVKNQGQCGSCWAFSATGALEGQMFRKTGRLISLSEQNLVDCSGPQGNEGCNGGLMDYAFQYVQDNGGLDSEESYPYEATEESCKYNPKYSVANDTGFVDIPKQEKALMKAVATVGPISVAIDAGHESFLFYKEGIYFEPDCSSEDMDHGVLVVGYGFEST
T1 sequence (P07711 292-333 limits assumed): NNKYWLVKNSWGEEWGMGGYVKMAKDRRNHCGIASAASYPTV

In the case of `O=CCc1ccccc1` [Phenylacetaldehyde], the inhibition at 100 µM (CTSL [1]) is reported as greater than 90%.
Work on `COc1cc(O)cc(O)c1C(=O)/C=C/c1ccccc1` [(E)-Cardamonin] yielded an inhibition at 100 µM (CTSL [1]) greater than 90%.
With `CC1(C)CCC2=C(O1)c1ccccc1C(=O)C2=O` [Beta-Lapachone] the inhibition mechanism (CTSL [2]) was “uncompetitive inhibition mechanism”, the Vmax (CTSL [2]; inhibitor 6.25 μM) was 194.8 ± 9.2 Rlu/min and the Vmax (CTSL [2]; inhibitor 12.5 μM) was 181.3 ± 32.9 Rlu/min. For the same compound, the Vmax (CTSL [2]; inhibitor 25 μM) was 136.9 ± 27.6 Rlu/min, the Vmax (CTSL [2]; inhibitor 50 μM) was 103.1 ± 2.2 Rlu/min and the Vmax (CTSL [2]; inhibitor 100 μM) was 39.9 ± 0.2 Rlu/min. It also gave an IC50 (CTSL [1]) of 9.6 µM and an inhibition at 100 µM (CTSL [1]) greater than 90%.
For `Cc1c(O)c(C)c2c(c1O)C(=O)C[C@@H](c1ccc(O)cc1)O2` [Farrerol], the inhibition at 100 µM (CTSL [1]) was greater than 90%.
With `CC1=CC(=O)c2c(O)cccc2C1=O` [Plumbagin] the inhibition mechanism (CTSL [2]) was “uncompetitive inhibition mechanism”, the Vmax (CTSL [2]; inhibitor 6.25 μM) was 321.7 ± 13.9 Rlu/min and the Vmax (CTSL [2]; inhibitor 12.5 μM) was 277.5 ± 15.6 Rlu/min. The Vmax (CTSL [2]; inhibitor 25 μM) was 270.5 ± 11.2 Rlu/min, the Vmax (CTSL [2]; inhibitor 50 μM) was 216.8 ± 20.5 Rlu/min and the Vmax (CTSL [2]; inhibitor 100 μM) was 12.3 ± 2.4 Rlu/min. The IC50 (CTSL [1]) was 31.3 µM and the inhibition at 100 µM (CTSL [1]) was greater than 90%.
Compound `O=C(/C=C/c1ccc(O)cc1)c1c(O)cc(O)cc1O` [Naringenin chalcone] has an inhibition at 100 µM (CTSL [1]) greater than 90%.
`O=C(N[C@H](COC(=O)[C@H](Cc1ccccc1)NC(=O)c1ccccc1)Cc1ccccc1)c1ccccc1` [Asperphenamate] showed an inhibition at 100 µM (CTSL [1]) greater than 90%.
`COc1cc(O)c(C(=O)/C=C/c2ccccc2)c(OC)c1` [Flavokawain B] showed an inhibition at 100 µM (CTSL [1]) greater than 90%.
